High-throughput results from PubChem.
An excerpt weighted towards active compounds, which were near 3.4% of everything screened.
HMGR II inh = inhibitors of E. faecalis class II HMGR, primary screen, biochemical, Enterococcus faecalis. HMG-CoA reductase (Enterococcus faecalis, mvaE). purified E. faecalis HMGR, NADPH absorbance 340 nm kinetic. inhibition, % at 10 µM. 190,000 tested, 0.41% active;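 active means inhibition above a set limit, the median over all tested compounds plus 3 SD, cut at about 9.5% in these data; inconclusive means no clear call, values can overlap the other calls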;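 further: enzyme runs in reverse so mevalonate oxidation gives rising NADPH absorbance; 0% = complete reaction with DMSO and 100% = background rate lacking mevalonate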
Wee1 stabilizer = Wee1 degradation inhibitors, primary screen, cell-based, HeLa, Wee1K328M-luciferase, luminescence; AID 1321, 2008; HeLa Luc-Wee1K328M stability; 100% = proteasome inhibitor MG132 effect; Wee1-like protein kinase (Homo sapiens), P30291; 220,000 tested, 1.2% active; reporter increase, % at 5 µM;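 active means activation above the mean of all tested compounds plus 3 SD, set per screening run, cut at about 8.8% in these data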;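 further: cells exposed to compound for 20 h before luminescence read; 0% = DMSO alone and 100% = MG132 at 30 µM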
PHOSPHO1 block = PubChem AID 1565; Phosphoethanolamine/phosphocholine phosphatase (Homo sapiens), Q8TCT1; recombinant PHOSPHO1, absorbance phosphatase assay; inhibition, % at 13.3 µM; 290,000 tested, 1.1% active; in the data active means inhibition above about 60%
Runt-CBFb FRET = inhibitors of RUNX1 Runt–CBFb binding, primary screen, biochemical, FRET, Cerulean-Runt, Venus-CBFb, uHTS. inhibition, % at 20 µM. Cerulean-Runt/Venus-CBFb FRET ratio 530/480, 1 h. Runt-related transcription factor 1 (Homo sapiens) + Core-binding factor subunit beta …. 220,000 tested, 0.46% active;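 active means inhibition over about 50% at 20 µM in the single-dose screen, limit read from the data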;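 further: 0% = DMSO wells and 100% = excess unlabeled CBFb competitor control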
Target sequence (Q01196 whole entry, looked up): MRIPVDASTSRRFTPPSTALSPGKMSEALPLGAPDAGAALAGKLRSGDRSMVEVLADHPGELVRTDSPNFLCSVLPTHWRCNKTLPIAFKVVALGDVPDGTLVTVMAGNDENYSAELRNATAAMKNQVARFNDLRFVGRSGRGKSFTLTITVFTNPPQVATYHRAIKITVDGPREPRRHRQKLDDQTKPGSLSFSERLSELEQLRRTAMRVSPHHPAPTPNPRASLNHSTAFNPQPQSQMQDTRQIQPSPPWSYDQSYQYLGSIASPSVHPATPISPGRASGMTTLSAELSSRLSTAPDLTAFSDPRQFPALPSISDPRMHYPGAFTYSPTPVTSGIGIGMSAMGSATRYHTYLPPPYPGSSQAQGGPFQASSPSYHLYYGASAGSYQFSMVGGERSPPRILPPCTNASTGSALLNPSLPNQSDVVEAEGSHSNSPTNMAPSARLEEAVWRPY
Target sequence (Q13951 whole entry, looked up): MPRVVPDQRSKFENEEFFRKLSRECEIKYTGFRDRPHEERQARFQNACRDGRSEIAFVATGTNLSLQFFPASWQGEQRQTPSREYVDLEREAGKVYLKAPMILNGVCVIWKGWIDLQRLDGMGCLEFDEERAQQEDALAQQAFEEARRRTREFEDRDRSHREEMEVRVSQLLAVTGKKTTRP
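Assay system: Cerulean-tagged RUNX1 Runt domain (FRET donor) fusion protein / Amount: 100 nM each of Venus-CBFb and Cerulean-Runt domain / Medium: Tris buffer pH 7.5 with salts and BSA / Also added: Venus-CBFb 100 nM / Schedule: 1 h complex formation plus 1 h compound treatment, room temperature / Signal: FRET fluorescence / Read-out: loss of energy transfer signal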
RanGTP-Impb inh = inhibitors of RanGTP-importin-beta interaction, primary screen, biochemical, FRET, CFP-Ran, YFP-importin-beta, homogeneous | Ran GTPase (GTP-bound) - importin-beta complex | inhibition, % (concentration not given with the values) | cell-free CFP-Ran/YFP-importin-beta FRET ratio | 300,000 tested, 1.1% active | AID 2216, 2009;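 active means more than half of the replicate wells show a fall in the fluorescence ratio signal beyond about 16%, limit read from the data, passing the limit was not always enough; inconclusive means exactly half of the replicate wells pass the set limit; inactive means fewer than half of replicates pass the limit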;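 further: 0% = DMSO wells and 100% = Ran loaded with GDP instead of GTP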
Runt-SMMHC FRET = inhibitors of RUNX1 Runt–CBFb-SMMHC binding, primary screen, biochemical, FRET, Cerulean-Runt, Venus-CBFb-SMMHC, uHTS | Runt-related transcription factor 1 (Homo sapiens) + Core-binding factor subunit beta … | Cerulean-Runt/Venus-CBFb-SMMHC FRET ratio 530/480, 1 h | inhibition, % at 20 µM | 220,000 tested, 0.74% active | AID 1434, 2008;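 active means mean inhibition across duplicate retests at 20 µM reaching about 50%, limit read from the data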;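 further: 0% = DMSO wells and 100% = wells with excess untagged CBFb-SMMHC; inhibitors lower the FRET ratio by blocking Runt binding to CBFb-SMMHC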
Starred values were filed as active, the others as inactive; ? = inconclusive; / = not tested or not shown.

SMILES	HMGR II inh	Wee1 stabilizer	PHOSPHO1 block	Runt-CBFb FRET	RanGTP-Impb inh	Runt-SMMHC FRET
COc1ccc(CNC(=O)C(NC(C)=O)C(=O)Nc2ccc(C(C)C)cc2)cc1 (stereo unspecified)	11.6*	-3.3	45.6	-0.7	-1.3	1.0
CC1=NN(c2ccccc2)C(=O)/C1=C/c1c(O)n(-c2ccc(F)c(Cl)c2)[nH]c1=O	0.1	0.3	-1.1	-3.1	8.2	-6.5
CC(C)(C)c1ccc(NC(=O)Nc2ccc(F)cc2)cc1	-2.8	9.6*	39.4	2.2	-1.0	0.7
C/C(=N/NC(=O)CNS(=O)(=O)c1ccccc1)c1ccc(Br)cc1	/	/	11.4	/	2.8	/
O=S(=O)(O)c1cccc2c(N=Nc3ccc(O)c4ncccc34)cccc12	/	/	14.0	/	16.2*	/
O=C(CSc1nncn1-c1ccccc1)Nc1ccccc1F	/	/	36.6	/	9.9	/
C/C(=N\Nc1nc2ccccc2s1)c1cccs1	-3.0	2.8	30.3	-3.2	22.4*	2.1
CCN(CC(=O)NC1CCCC1)S(=O)(=O)c1ccc(Br)cc1	/	/	3.4	/	?	/
O=C(O)CCC(=O)Nc1ccc(Br)c(Cl)c1	2.8	2.7	6.2	99.5*	-2.5	2.8
COCCNC(=O)c1ccc2ccccc2n1	-2.0	5.8	0.5	-0.5	-2.2	0.6
O=C(Nc1ccc(F)cc1F)N1CCN(CCc2ccccc2)CC1	/	0.1	67.6*	0.6	-0.8	3.1
CCOCc1nnc(NC(=O)c2cc(Cl)ccc2OC)s1	-6.8	-1.5	97.4*	13.6	-3.9	10.8
Cc1ccc2nc3c(cc(C(N)=S)c(=N)n3CCCOC(C)C)c(=O)n2c1	1.5	-1.2	50.4	11.1	187.6*	41.0
CC(=O)c1ccc(OCc2cc(C(=O)NC(C)c3cnn(C)c3)no2)cc1 (stereo unspecified)	/	/	61.7*	/	2.8	/
CCOc1ccc(NS(=O)(=O)c2ccc(N)cc2)cc1	-6.4	-0.5	-6.8	2.3	0.5	0.7
COc1ccc(C(=O)NCCC(=O)N2CCC3(CC2)NCCc2[nH]cnc23)cc1	/	/	27.6	/	-3.0	/
Cc1ccccc1Cn1ccc(NC(=O)c2cc3nc(-c4ccco4)cc(C(F)(F)F)n3n2)n1	-4.5	-1.9	1.7	5.0	54.2*	-4.1
CCCCN(C)CCCNC(=O)CN1C(=O)CSc2ccc(S(=O)(=O)N3CCOCC3)cc21	1.1	-0.9	2.3	-1.3	0.1	-0.1
CCN1CCc2c(sc(NC(=O)C3COc4ccccc4O3)c2C(N)=O)C1 (stereo unspecified)	/	/	37.7	/	152.6*	/
CCc1cc(=O)oc2c(CN3CCCC3)c(O)c(Cl)cc12	-2.7	0.2	6.4	99.1*	?	145.7*
C/C(N)=C(/C#N)C(=O)CSc1cc(C)c2cc(C)cc(C)c2n1	-5.2	-2.4	24.5	-2.1	3.4	-0.9
Nc1c(S(=O)(=O)c2cccs2)c2nc3ccccc3nc2n1CC1CCCO1 (stereo unspecified)	-0.1	3.7	-17.0	6.6	/	17.6
CC(C)c1nnc(NC(=O)CN2C(=O)c3ccccc3C2=O)s1	-4.3	-0.6	89.1*	0.6	-3.6	0.5
O=C(NCc1cccnc1)C(=O)NCC1OCCN1S(=O)(=O)c1ccc(F)cc1 (stereo unspecified)	-2.3	9.2*	-1.2	-2.0	-0.2	-9.1
N#CC1CC(c2ccccc2)=NN1c1ccccc1[N+](=O)[O-] (stereo unspecified)	-5.7	10.2*	-19.6	-0.4	-3.2	3.1
SMILES	HMGR II inh	Wee1 stabilizer	PHOSPHO1 block	Runt-CBFb FRET	RanGTP-Impb inh	Runt-SMMHC FRET
Cc1cc(F)ccc1S(=O)(=O)N1CCCOC1CNC(=O)C(=O)NCc1ccco1 (stereo unspecified)	2.0	9.1*	5.9	1.0	-3.9	-1.1
CCCCCCCCS(=O)C1CCS(=O)(=O)C1 (stereo unspecified)	-2.5	-1.1	48.3	-0.2	1.4	1.8
COc1cc(CNC(=O)c2ccccc2NC(=O)C2=C(C)OCCS2)cc(OC)c1OC	/	/	1.5	/	-3.0	/
Cc1nn(Cc2c(F)c(F)c(F)c(F)c2F)c(C)c1NC(=O)c1ccc(COc2cc(Cl)ccc2Cl)cc1	4.5	-0.2	-1.1	0.0	-3.2	-0.2
Nc1nonc1-n1nnc(C(=O)N/N=C/c2cccc(Cl)c2)c1CSc1ccc(Cl)cc1	0.7	-0.8	4.1	/	1.5	-2.0
Cc1ccc(NC(=O)CSc2nc3[nH]ncc3c(=O)[nH]2)cc1Cl	/	/	/	/	-1.8	/
Cc1cccn2c(=O)nc(SCC(=O)NCc3ccccc3)nc12	/	/	/	/	-0.2	/
COC(=O)c1ccc(C(=O)OC)c(NC(=S)N2CCCC2)c1	/	/	-2.4	/	10.9	/
COc1ccc(OCC(NS(=O)(=O)c2ccc(-n3cnnn3)cc2)C(C)C)cc1 (stereo unspecified)	/	/	6.9	/	-0.2	/
CCCc1cc(NCC2CCCO2)n2c(nc3ccccc32)c1C#N (stereo unspecified)	0.9	-2.1	2.6	20.2	52.1*	55.1*
COc1ccc(N2CC(C(=O)N3CCN(c4ccccc4OC)CC3)CC2=O)cc1 (stereo unspecified)	/	/	41.6	/	-1.6	/
Cn1c(SCc2nc3ccccc3[nH]2)nnc1-c1cccnc1	2.7	1.8	24.5	-2.1	-1.3	0.5
C=CCc1cc(Cl)ccc1OCCOCCNC(C)(C)C	-1.2	-0.7	62.9*	-2.5	-0.7	-0.8
Nc1cccc2c1C(=O)N(CCOc1ccc(F)cc1)C2=O	/	/	6.2	/	26.3*	/
COc1ccc(S(=O)(=O)NCC2CCCN(Cc3ccc(O)cc3)C2)cc1 (stereo unspecified)	/	/	8.9	/	-0.7	/
COc1ccc(/C=C/C(=O)NC(=S)NNC(=O)Cc2cccs2)cc1OC	-3.3	1.4	97.9*	7.9	6.0	1.8
CCOC(=O)C1(Cc2cccc(OC)c2)CCCN(Cc2nccn2CC)C1 (stereo unspecified)	-0.4	-0.6	60.1*	-3.5	2.3	0.4
CCCc1nc2ccccc2c(C(=O)OC2CCOC2=O)c1CC (stereo unspecified)	-4.3	0.3	66.1*	0.8	5.9	3.4
CCOc1ccc(Nc2nc(Cc3nnc(SCC(=O)NCC4CCCO4)n3C)cs2)cc1 (stereo unspecified)	-0.8	2.2	61.5*	4.6	2.1	1.0
Cc1cc(Cl)ccc1NC(=O)CSc1nnc(-c2ccncc2)n1Cc1ccco1	-2.2	0.2	12.7	24.5	-2.3	16.8
O=c1oc2cc(O)ccc2cc1-c1ccccc1	/	/	15.9	/	139.8*	/
COc1ccc2[nH]cc(C(=O)CNc3nc(C)cs3)c2c1	-0.4	0.4	88.9*	1.0	-1.4	2.5
NC(=O)C1CCN(CC(O)COCc2ccccc2Cl)CC1 (stereo unspecified)	/	/	18.7	/	1.8	/
COc1ccc(OC)c(NC(=O)C2CCN(S(=O)(=O)c3cccs3)CC2)c1	-2.5	2.5	2.7	0.0	0.9	-2.5
CSc1nc(C=Nc2ccccc2Cl)c(O)n1Cc1cccc(Cl)c1	/	5.6	88.2*	3.8	4.5	-7.7
COc1cc(/C=C(\C#N)C(=O)Nc2cccc(C(=O)O)c2)ccc1OCc1ccc(F)cc1	/	/	16.1	/	4.3	/
